Measurements: ChEMBL document CHEMBL1154611 (J Med Chem, 2009)
Values after ≈ are worked out from the molar mass of the structure shown. Active and inactive are the calls of the source. The calls are words filed in the database; no cut-off is given here.

Experiments:
Motilin receptor = Motilin receptor (Oryctolagus cuniculus, UniProt A5A4K8); test: Agonist activity at motilin receptor in rabbit smooth muscle assessed as maximal possible tissue contraction; format: functional
Procedure, shortened: (§1)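 Rabbit smooth muscle contractility assay. EC50 is the concentration giving 50% of the maximal possible contraction. Tachyphylaxis is the % contractile response to an EC90 drug concentration after three cycles of administration and washout.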

[1] = molecular target: Motilin receptor (Oryctolagus cuniculus) (UniProt A5A4K8); test: Agonist activity at motilin receptor in rabbit smooth muscle assessed as tachyphylaxis at EC90 concentration after 4th dose; format: functional; procedure, shortened: as §1
Streptococcus pneumoniae [2] = test: Antibacterial activity against erythromycin-sensitive Streptococcus pneumoniae ATCC 6301; format: functional
Procedure, shortened: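 MIC, the minimal growth inhibitory concentration, was determined in routine screening against the highly erythromycin-sensitive strain Streptococcus pneumoniae ATCC6301.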

Enterococcus faecalis = test: Antimicrobial activity against Enterococcus faecalis; format: functional, organism-based
Procedure, shortened: (§2)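 MIC was determined across a panel of about 200 clinical isolates from a variety of specimens held in a university clinical microbiology collection, with about 10 isolates per species. The panel covers gut flora and organisms commonly known to develop antibiotic resistance.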

Enterococcus faecium = test: Antimicrobial activity against Enterococcus faecium; format: functional, organism-based; procedure, shortened: as §2
Micrococcus luteus = test: Antimicrobial activity against Micrococcus luteus; format: functional, organism-based; procedure, shortened: as §2
Staphylococcus aureus = test: Antimicrobial activity against Staphylococcus aureus; format: functional, organism-based; procedure, shortened: as §2
Streptococcus equinus = test: Antimicrobial activity against Streptococcus bovis; format: functional, organism-based; procedure, shortened: as §2
Streptococcus pneumoniae [3] = test: Antimicrobial activity against Streptococcus pneumoniae; format: functional, organism-based; procedure, shortened: as §2
Streptococcus pyogenes = test: Antimicrobial activity against Streptococcus pyogenes; format: functional, organism-based; procedure, shortened: as §2
Corynebacterium jeikeium = test: Antimicrobial activity against Corynebacterium jeikeium; format: functional, organism-based; procedure, shortened: as §2
Corynebacterium sp. = test: Antimicrobial activity against Corynebacterium sp.; format: functional, organism-based; procedure, shortened: as §2
Lactobacillus sp. = test: Antimicrobial activity against Lactobacillus sp.; format: functional, organism-based; procedure, shortened: as §2
Escherichia coli = test: Antimicrobial activity against Escherichia coli; format: functional, organism-based; procedure, shortened: as §2
Klebsiella pneumoniae = test: Antimicrobial activity against Klebsiella pneumoniae; format: functional, organism-based; procedure, shortened: as §2
Proteus mirabilis = test: Antimicrobial activity against Proteus mirabilis; format: functional, organism-based; procedure, shortened: as §2
Haemophilus influenzae = test: Antimicrobial activity against Haemophilus influenzae; format: functional, organism-based; procedure, shortened: as §2
Moraxella catarrhalis = test: Antimicrobial activity against Moraxella catarrhalis; format: functional, organism-based; procedure, shortened: as §2
Bacteroides fragilis = test: Antimicrobial activity against Bacteroides fragilis; format: functional, organism-based; procedure, shortened: as §2
Clostridioides difficile = test: Antimicrobial activity against Clostridium difficile; format: functional, organism-based; procedure, shortened: as §2
Clostridium perfringens = test: Antimicrobial activity against Clostridium perfringens; format: functional, organism-based
Procedure, shortened: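 MIC determined across a panel of about 200 clinical strains that represent gut flora and species known to develop antibiotic resistance. The panel included about 10 Clostridium perfringens isolates, taken from a variety of clinical specimens and held in the University of Rochester Medical Center clinical microbiology collection.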

Cutibacterium acnes = test: Antimicrobial activity against Propionibacterium acnes; format: functional, organism-based
Staphylococcus = test: Antimicrobial activity against Staphylococcus coagulase; format: functional, organism-based; procedure, shortened: as §2
hERG (KCNH2) [4] = molecular target: T1, hERG (KCNH2) (Homo sapiens, UniProt Q12809); test: Inhibition of human ERG expressed in HEK cells at 30 uM; format: cell-based, HEK293; settings: HEK cells expressing human ERG
hERG (KCNH2) [5] = molecular target: T1, hERG (KCNH2); test: Inhibition of human ERG expressed in HEK cells at 300 uM; format: cell-based, HEK293; settings: HEK cells expressing human ERG
[6] = molecular target: Voltage-gated inwardly rectifying potassium channel KCNH2 (Homo sapiens, UniProt Q12809); test: Inhibition of human ERG expressed in HEK cells; format: cell-based, HEK293
[7] = Ratio of IC50 for human ERG to EC50 for rabbit motilin receptor agonism; format: functional
Procedure, shortened: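 The motilin EC50 came from the rabbit smooth muscle contraction assay, and the ratio of the two served as a cardiovascular safety predictor.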

Motilin receptor (Oryctolagus cuniculus), sequence (A5A4K8 as listed by the source): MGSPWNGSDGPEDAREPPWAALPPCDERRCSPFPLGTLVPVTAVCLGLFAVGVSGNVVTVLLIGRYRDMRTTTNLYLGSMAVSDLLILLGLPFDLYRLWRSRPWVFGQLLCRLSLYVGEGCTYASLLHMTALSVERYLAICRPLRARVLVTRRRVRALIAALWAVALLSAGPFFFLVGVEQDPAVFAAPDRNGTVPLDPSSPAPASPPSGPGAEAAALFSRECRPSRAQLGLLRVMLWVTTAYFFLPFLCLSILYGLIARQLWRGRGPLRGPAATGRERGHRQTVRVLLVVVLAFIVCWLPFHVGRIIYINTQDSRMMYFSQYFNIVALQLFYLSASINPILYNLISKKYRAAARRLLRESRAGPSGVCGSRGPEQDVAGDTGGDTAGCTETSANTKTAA
Motilin receptor, sequence (A5A4K8 whole entry): as the sequence (A5A4K8 as listed by the source) above
T1 sequence (Q12809 whole entry): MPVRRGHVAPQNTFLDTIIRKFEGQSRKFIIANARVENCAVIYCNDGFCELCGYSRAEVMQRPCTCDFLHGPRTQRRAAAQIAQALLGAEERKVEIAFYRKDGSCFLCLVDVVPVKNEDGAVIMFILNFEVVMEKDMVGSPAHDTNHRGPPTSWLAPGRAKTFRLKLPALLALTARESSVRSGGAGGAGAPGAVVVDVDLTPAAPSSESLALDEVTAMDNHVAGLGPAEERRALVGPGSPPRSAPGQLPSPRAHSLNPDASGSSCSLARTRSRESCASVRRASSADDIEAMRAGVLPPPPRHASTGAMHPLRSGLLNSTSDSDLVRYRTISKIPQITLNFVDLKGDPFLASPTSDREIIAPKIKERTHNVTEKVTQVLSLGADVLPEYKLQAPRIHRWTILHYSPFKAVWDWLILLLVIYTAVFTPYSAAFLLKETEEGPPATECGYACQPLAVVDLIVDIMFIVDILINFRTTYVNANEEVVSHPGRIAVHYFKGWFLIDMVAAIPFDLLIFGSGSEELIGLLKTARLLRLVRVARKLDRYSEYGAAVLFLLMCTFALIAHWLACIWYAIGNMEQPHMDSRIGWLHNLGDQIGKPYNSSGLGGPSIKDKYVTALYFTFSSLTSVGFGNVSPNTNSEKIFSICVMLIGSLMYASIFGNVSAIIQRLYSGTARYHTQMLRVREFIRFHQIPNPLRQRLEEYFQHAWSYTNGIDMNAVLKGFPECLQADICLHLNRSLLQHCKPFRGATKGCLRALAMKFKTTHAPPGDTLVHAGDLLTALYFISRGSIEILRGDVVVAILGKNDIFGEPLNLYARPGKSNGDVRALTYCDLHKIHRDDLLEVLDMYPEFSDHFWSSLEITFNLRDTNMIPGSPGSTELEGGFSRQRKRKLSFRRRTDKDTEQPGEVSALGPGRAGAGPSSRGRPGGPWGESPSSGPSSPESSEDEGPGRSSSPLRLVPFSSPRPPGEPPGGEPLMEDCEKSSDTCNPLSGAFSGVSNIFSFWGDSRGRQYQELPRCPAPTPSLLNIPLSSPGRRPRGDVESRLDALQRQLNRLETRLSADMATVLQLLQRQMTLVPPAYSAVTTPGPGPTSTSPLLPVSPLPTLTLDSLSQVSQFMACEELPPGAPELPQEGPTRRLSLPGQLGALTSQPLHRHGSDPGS
Voltage-gated inwardly rectifying potassium channel KCNH2, sequence (Q12809 whole entry): as above

## CC[C@H]1OC(=O)[C@H](C)[C@@H](O[C@H]2C[C@@](C)(OC)[C@@H](O)[C@H](C)O2)[C@H](C)[C@@H](O[C@@H]2O[C@H](C)C[C@H](N(C)C(C)C)[C@H]2O)[C@](C)(O)C[C@@H](C)[C@H](OCC(=O)NC)[C@H](C)[C@@H](O)[C@]1(C)O
Motilin receptor
  EC50: 58 nM
[1]
  Activity: 89%
Streptococcus pneumoniae [2]
  MIC: > 128 µg/mL
Enterococcus faecalis
  Activity: inactive
Enterococcus faecium
  Activity: inactive
Micrococcus luteus
  Activity: inactive
Staphylococcus aureus
  Activity: inactive
Streptococcus equinus
  Activity: inactive
Streptococcus pneumoniae [3]
  Activity: inactive
Streptococcus pyogenes
  Activity: inactive
Corynebacterium jeikeium
  Activity: inactive
Corynebacterium sp.
  Activity: inactive
Lactobacillus sp.
  Activity: inactive
Escherichia coli
  Activity: inactive
Klebsiella pneumoniae
  Activity: inactive
Proteus mirabilis
  Activity: inactive
Haemophilus influenzae
  Activity: inactive
Moraxella catarrhalis
  Activity: inactive
Bacteroides fragilis
  Activity: inactive
Clostridioides difficile
  Activity: inactive
Clostridium perfringens
  Activity: inactive
Cutibacterium acnes
  Activity: inactive
Staphylococcus
  Activity: inactive

## CC[C@H]1OC(=O)[C@H](C)[C@@H](O[C@H]2C[C@@](C)(OC)[C@@H](O)[C@H](C)O2)[C@H](C)[C@@H](O[C@@H]2O[C@H](C)C[C@H](N(C)C(C)C)[C@H]2O)[C@](C)(O)C[C@@H](C)[C@H](O)[C@H](C)[C@@H](O)[C@]1(C)O [3 9-DIHYDRO-N-DESMETHYL-N-ISOPROPYLERYTHROMYCIN A]
Motilin receptor
  EC50: 260 nM
[1]
  Activity: 85%
Streptococcus pneumoniae [2]
  MIC: 32 µg/mL (≈ 41.9 µM)
hERG (KCNH2) [4]
  inhibition at 30 µM: 80%
hERG (KCNH2) [5]
  inhibition at 300 µM: 100%
[6]
  IC50: 10000 nM
[7]
  Ratio IC50/EC50: 38
